# Article PMC6774440 (Journal of molecular recognition : JMR, 2018)
# System: T10
# Assay type: binding, llama
# Settings: cross-reactivity = IC50(TCC)/IC50(cross reacting compound) × 100; nanobody T10
# In short: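 Wild-type T10 (synthetic gene, pET28a(+), ompA leader, C-terminal His6/HA tags) expressed in BL21(DE3) (10 µM IPTG, 16 h, 15 °C), purified by Ni-NTA. Checkerboard-optimized TCC-BSA coat (4 h RT), 1% BSA block. Nanobody competed with serial dilutions of TCC (0–1 ug/mL) or related compounds, 1 h RT. Detection: anti-HA-peroxidase, TMB (pH 5.5, 10 min), A450.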
row,Compound,CR (%) T10 [%]
1,"CS(=O)(=O)N1CCC(NC(=O)Nc2ccc(OC(F)(F)F)cc2)CC1 [sEHi, #1709]",1.5
2,Oc1cc(Cl)ccc1Oc1ccc(Cl)cc1Cl [Triclosan],0.9
3,"O=C(Nc1ccc(Cl)cc1)Nc1ccc(Cl)c(C(F)(F)F)c1 [3-Trifluoromethyl-4,4′-dichlorocarbanilide]",15
4,Dinuron,≤1
5,O=C(Nc1ccccc1)Nc1ccccc1 [Carbanilide],8.8
6,O=C(Nc1ccc(Cl)c(Cl)c1)Nc1ccc(Cl)cc1O [2’-OH TCC],15
7,"CC(=O)N1CCC(NC(=O)Nc2ccc(OC(F)(F)F)cc2)CC1 [sEHi, #1555]",0.9
8,"O=C(Nc1ccc(Cl)cc1)Nc1ccc(Cl)cc1 [4,4’-Dichlorocarbanilide]",100
9,"O=C(Nc1ccc(Cl)cc1)Nc1ccc(Cl)c(Cl)c1 [TCC, 3-(4-chlorophenyl)-1-(3,4-dichlorophenyl)urea]",100
